Experimental data pooled from the literature.
Protocols differ between the studies behind these lines.

| Compound | method | sample | time | pH | temperature | setting | solubility |
| --- | --- | --- | --- | --- | --- | --- | --- |
| N=C(N)NCc1ccc(NC(=O)C23CCC(C(=O)Nc4ccc(C5=CCN(C(=N)N)CC5)cc4)(CC2)CC3)cc1 | shake flask | aqueous buffer | – | pH 7.4 | – | – | 46 µg/mL |
| CN1CCN(CC2CCN(c3nccc4[nH]c(-c5cc(F)cc(F)c5)nc34)CC2)CC1 | shake flask | aqueous buffer | – | pH 6.5 | – | – | > 200 µM |
| CCOc1ccc2cc(-c3nn(CC(C)(C)CO)c(N)c3C(N)=O)cnc2c1 | – | PBS | – | pH 6.5 | 25 °C | – | > 100 µM |
| COc1cc(OC)cc(N(CCNC(C)C)c2ccc3ncc(-c4cnn(C)c4)nc3c2)c1 | – | aqueous buffer | – | pH 7.65 | – | – | 150 µg/mL |
| CC(=O)N[C@@H](CC(N)=O)C(=O)N[C@@H](CCCNC(=N)N)C(=O)N[C@@H](CC(C)C)C(=O)N[C@H]1CSSC[C@@H](C(=O)N[C@H](C(N)=O)[C@@H](C)O)NC(=O)[C@H](CCCNC(=N)N)NC(=O)[C@H](Cc2c[nH]cn2)NC(=O)[C@H](C)NC(=O)CNC(=O)[C@H](Cc2c[nH]c3ccccc23)NC(=O)[C@H](CC(=O)O)NC(=O)[C@H](CCC(N)=O)NC(=O)[C@H](Cc2c[nH]c3ccccc23)NC(=O)[C@H](C(C)C)NC1=O | – | PBS | – | pH 7.4 | – | – | 1050 µg/mL |
| CCc1cc(O)ccc1-c1ccc2c(-c3nc4c([nH]3)CN(C(C)C)[C@H](C(=O)N3CC(N(C)C)C3)C4)n[nH]c2c1 | – | aqueous buffer | – | – | – | – | 13 µM |
| OCCOc1cccc2c(NCc3ccccc3)nc(N3CCOc4ccccc43)nc12 | – | aqueous buffer | – | pH 5 | – | – | 21.5 µg/mL |
| O=C(Nc1ccc(F)cc1C(=O)O)c1ccc(-c2ccccc2)cc1 | shake flask | aqueous buffer | 24 h | pH 6.5 | 25 °C | – | 10 µM |
| COc1c(Cl)cccc1Nc1nc(NCc2ccccc2)c2ccccc2n1 | – | aqueous buffer | – | pH 6.2 | – | – | 0.23 µg/mL |
| Cc1c(N(C)C)c(=O)n(-c2ccccc2)n1C | – | PBS | – | pH 7.4 | – | – | 46300 µg/mL |
| NC1CCN(c2nccc3[nH]c(-c4ccc(F)c(F)c4)nc23)CC1 | shake flask | aqueous buffer | – | pH 6.5 | – | – | > 200 µM |
| Cn1c(-c2nc3cc(C(=O)N4CCCC(N)C4)ccc3n2C)cc2ccccc21 (stereo not shown) | – | aqueous buffer | – | – | – | – | > 350 µM |
| Brc1cccc2c(NCc3ccccc3)nc(NCc3ccccc3)nc12 | – | aqueous buffer | – | pH 7.4 | – | – | < 0.01 µg/mL |
| COc1cccc(OC)c1-c1cc(C(=O)N[C@@H](CC(C)C)C(=O)O)nn1-c1ccnc2cc(Cl)ccc12 | – | aqueous buffer | – | pH 6.2 | – | – | > 155 µg/mL |
| Cc1cc(Nc2ccc(S(F)(F)(F)(F)F)cc2)n2nc(C3CC3)nc2n1 | nephelometry | aqueous buffer | – | pH 6.5 | – | – | 16 to 32 µM |
| CCOc1ccc2cc(-c3nn(C(C)(C)C)c(N)c3C(N)=O)ccc2n1 | – | PBS | – | pH 6.5 | 25 °C | – | 83.5 µM |
| COCc1nn(Cc2ccc(Cn3ccccc3=O)cc2)cc1C(=O)NCc1c(F)ccc(OC)c1F | – | FaSSIF | 4 h | pH 1.6 | – | – | 9 µg/mL |
| Fc1ccc(-c2nc3c(C4CCNCC4)nccc3[nH]2)cc1F | shake flask | aqueous buffer | – | pH 6.5 | – | – | > 200 µM |
| CCC(F)(F)c1nc2nc(C)cc(Nc3ccc(C(F)(F)F)cc3)n2n1 | nephelometry | aqueous buffer | – | pH 6.5 | – | – | 17 to 34 µM |
| CCOC(=O)c1ccc(O)cc1 | – | PBS | – | pH 7.4 | – | – | 1210 µg/mL |
| COc1cccc2c(NCc3ccccc3)nc(-n3c(=O)oc4ccccc43)nc12 | – | aqueous buffer | – | pH 7.4 | – | – | < 0.01 µg/mL |
| CC(=O)Oc1ccccc1C(=O)O | – | PBS | – | pH 7.4 | – | – | 12600 µg/mL |
| Cc1ccc(S(=O)(=O)NCc2ccc(C(=O)NCCN(Cc3ccccc3)C(C)C)cc2)cc1 | – | aqueous buffer | – | pH 7.4 | – | – | 0.79 µg/mL |
| COc1ccccc1C(=O)Nc1cccc(NC(=O)c2cccc(C)c2)c1 | – | aqueous buffer | – | pH 7.4 | – | – | 0.47 µM |
| CSc1nc2nc(C)cc(Nc3ccc(C(F)(F)F)cc3)n2n1 | nephelometry | aqueous buffer | – | pH 6.5 | – | – | 19 to 38 µM |
| CC(C)(C)n1nc(-c2cnc3cc(OC4CCC4)ccc3c2)c(C(N)=O)c1N | – | PBS | – | pH 6.5 | 25 °C | – | 3.7 µM |
| O=C(NCCN1CCCC1)c1cc(-c2ccc(CN3CCOCC3)cc2)nc2ccc(F)cc12 | – | simulated gastric fluid | 4 h | pH 2 | 37 °C | acidic | > 6490 µM |
| CS(=O)(=O)N1CCN(Cc2cc3nc(-c4cccc5[nH]ncc45)nc(N4CCOCC4)c3s2)CC1 | – | FaSSIF | – | – | – | – | 1 µg/mL |

| Compound | method | sample | time | pH | temperature | setting | solubility |
| --- | --- | --- | --- | --- | --- | --- | --- |
| Cc1cc(F)cc(Nc2nc(NCc3ccccc3)c3ccccc3n2)c1 | – | aqueous buffer | – | pH 7.4 | – | – | < 0.01 µg/mL |
| Cc1c(F)cccc1NC(=O)Nc1ccc(Cl)c(S(=O)(=O)[C@H]2CCCNC2)c1O | – | aqueous buffer | 4 h | pH 10 | – | – | 68 µg/mL |
| Fc1ccc(-c2nc3c(N4CCN5CCC4CC5)nccc3[nH]2)cc1F | shake flask | aqueous buffer | – | pH 6.5 | – | – | > 200 µM |
| CCOc1ccc2cc(-c3nn(C4CCCCC4)c(N)c3C(N)=O)cnc2c1 | – | PBS | – | pH 6.5 | 25 °C | – | 34.3 µM |
| COc1cc2ncnc3c2cc1OCCOCCOc1cc(F)c(Cl)cc1N3 | HPLC | aqueous buffer | 24 h | – | – | – | 0.131 to 0.174 µg/mL |
| Clc1cccc(Nc2nc(NCc3cccc(Br)c3)c3ccccc3n2)c1 | – | aqueous buffer | – | pH 6.2 | – | – | 0.02 µg/mL |
| NCCCCNc1nc2cc(Cl)ccc2n1Cc1ccccc1 | shake flask | aqueous buffer | 20 h | pH 6.5 | 25 °C | – | ≥ 200 µM |
| CN1CCN(C2=Nc3cc(Cl)ccc3Nc3ccccc32)CC1 | – | FaSSIF | 24 h | pH 7.4 | 37 °C | – | 350 µg/mL |
| CC(C)c1cccc2c(-c3ccccc3)cc(-c3ccc(-c4ccc(C(=O)O)cc4)[nH]3)nc12 | – | PBS | – | pH 7.4 | – | – | 71.6 µM |
| COc1cccc2c(NCc3ccccc3)nc(N3CCNc4ccccc43)nc12 | – | aqueous buffer | – | pH 5 | – | – | 28.2 µg/mL |
| COc1cccc(OC)c1-c1nc(C(=O)N[C@@H](CC(C)C)C(=O)O)cn1-c1ccnc2cc(Cl)ccc12 | – | aqueous buffer | – | pH 5 | – | – | > 52 µg/mL |
| CC(C)C[C@H](NC(=O)[C@H](Cc1ccccc1)NC(=O)c1cnccn1)B(O)O | nephelometry | aqueous buffer | – | pH 6.8 | – | – | 50 µM |
| CC(C)CC(=O)N1CCC[C@H](COc2cccc3c2C(N)=NS(=O)(=O)N3)C1 | – | aqueous buffer | – | pH 7.1 | – | – | 240 µM |
| CC(C)(C)n1nc(-c2cnc3cc(F)ccc3c2)c(C(N)=O)c1N | – | PBS | – | pH 6.5 | 25 °C | – | > 100 µM |
| Clc1ccc2c(c1)nc(C1CCNCC1)n2Cc1ccccc1 | shake flask | aqueous buffer | 20 h | pH 6.5 | 25 °C | – | 125 µM |
| CCCn1nc(C(=O)N2CCCCC2)c2c1CCC(N(C)Cc1ccc(F)cc1)C2 (stereo not shown) | – | PBS | 16 h | pH 7.4 | – | – | 2420 µM |
| CSc1nc2nc(C)cc(Nc3ccc(S(F)(F)(F)(F)F)cc3)n2n1 | nephelometry | aqueous buffer | – | pH 6.5 | – | – | 7.8 to 15 µM |
| COc1cc(Cl)c(C(=O)N[C@@H](CN[C@H]2CC[C@@H](N)CC2)Cc2ccc(C#N)cc2)cc1-c1ccc(CN[C@H](C)c2ccc(C)cc2)o1 | – | aqueous buffer | – | pH 6.5 | – | – | > 3070 µg/mL |
| NCCCNc1nc2cc(Br)ccc2n1Cc1ccccc1 | shake flask | aqueous buffer | 20 h | pH 6.5 | 25 °C | – | 100 µM |
| CN1C(C(=O)Nc2ccccn2)=C(O)c2ccccc2S1(=O)=O | shake flask | aqueous buffer | 48 h | pH 6.5 | – | – | 7 to 9 µg/mL |
| CCc1nc2ccc(Cl)cn2c1C(=O)NCc1ccc(N2CCC(c3ccc(OC(F)(F)F)cc3)CC2)cc1 | – | PBS | – | – | – | – | 61 µM |
| CCCCCCCCCCCCN1CCCC1=O | – | PBS | 48 h | pH 7.4 | 25 °C | – | 21 µM |
| NC(=O)c1ccc(N(Cc2ccc(C3CCCCC3)cn2)C(=O)[C@H]2CCN2S(=O)(=O)c2c(F)c(F)c(F)c(F)c2F)cc1O | – | simulated gastric fluid | – | – | – | – | 107 µg/mL |
| Cc1c(F)cccc1Nc1nc(NCc2ccccc2)c2ccccc2n1 | – | aqueous buffer | – | pH 5 | – | – | 8.4 µg/mL |
| Cc1cc2c(cc1C)[n+](Cc1ccc3ccccc3n1)cn2Cc1ccc2ccccc2n1.[Cl-] | – | water | – | – | – | – | > 500 µg/mL |
| Cl.c1ccc(Cn2c(N3CCNCC3)nc3cc(-c4cc[nH]n4)ccc32)cc1 | shake flask | aqueous buffer | 20 h | pH 6.5 | 25 °C | – | 195 µM |
| COCc1nc2nc(C)cc(Nc3ccc(S(F)(F)(F)(F)F)cc3)n2n1 | nephelometry | aqueous buffer | – | pH 6.5 | – | – | 63 to 130 µM |
